# ChEMBL document CHEMBL5303300, “EUbOPEN Chemogenomics Library - Multiplex” (2023)
# Where “and” joins values, the source holds several entries; their conditions need not be identical. Equal values may be shown once.
# System: Fibroblast
# Test: Multiplex assay against human fibroblast
# Format: toxicity, cell-based
# Settings: number of replicates 2
# In short: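 Live cells were stained at seeding with Hoechst33342, BioTracker Green Microtubule Cytoskeleton Dye, MitoTracker Red and Annexin V Alexa Fluor 680, then imaged on a CQ1 microscope at 37°C and 5% CO2 after compound addition. CellPathfinder machine-learning gating split cells into Hoechst high-intensity objects or normal cells. Normal cells were split into healthy, pyknosed or fragmented nuclei, and pyknosed cells into mitotic or apoptotic. Tubulin, mitochondrial-mass and membrane-permeability phenotypes are per cents of healthy-nucleus cells.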
# [1] = 12 h, 1 µM, compound concentration 1 uM
# [2] = 12 h, 10 µM, compound concentration 10 uM
# [3] = 24 h, 1 µM, compound concentration 1 uM
# [4] = 24 h, 10 µM, compound concentration 10 uM
# [5] = 48 h, 1 µM, compound concentration 1 uM
# [6] = 48 h, 10 µM, compound concentration 10 uM
structure (smiles),measurement,setting,value
CNC(=O)c1c(F)cccc1Nc1nc(Nc2cc3c(cc2OC)CCN3C(=O)CN(C)C)nc2[nH]ccc12,Population Apoptotic (%),[1],26% and 33%
same,Population Fragmented Nuclei (%),[1],9% and 14%
same,Population Healthy Nuclei (%),[1],66% and 70%
same,Population Hoechst High Intensity Objects (%),[1],0%
same,Population Membrane Permeable-Phenotype (%),[1],6% and 2%
same,Population Mitochondria Different-Phenotype (%),[1],0% and 3%
same,Population Mitotic Cells (%),[1],73% and 66%
same,Population Normal (%),[1],100% and 99%
same,Population Pyknosed Nuclei (%),[1],24% and 14%
same,Population Tubulin-Different-Phenotype (%),[1],7% and 20%
same,Total Cell Count,[1],166 and 190
same,Population Apoptotic (%),[2],61% and 48%
same,Population Fragmented Nuclei (%),[2],11% and 13%
same,Population Healthy Nuclei (%),[2],16% and 26%
same,Population Hoechst High Intensity Objects (%),[2],0%
same,Population Membrane Permeable-Phenotype (%),[2],34% and 21%
same,Population Mitochondria Different-Phenotype (%),[2],3%
same,Population Mitotic Cells (%),[2],38% and 51%
same,Population Normal (%),[2],100%
same,Population Pyknosed Nuclei (%),[2],72% and 59%
same,Population Tubulin-Different-Phenotype (%),[2],80% and 51%
same,Total Cell Count,[2],162 and 196
same,Population Apoptotic (%),[3],27% and 47%
same,Population Fragmented Nuclei (%),[3],11% and 9%
same,Population Healthy Nuclei (%),[3],67% and 80%
same,Population Hoechst High Intensity Objects (%),[3],0%
same,Population Membrane Permeable-Phenotype (%),[3],2% and 1%
same,Population Mitochondria Different-Phenotype (%),[3],0% and 4%
same,Population Mitotic Cells (%),[3],72% and 52%
same,Population Normal (%),[3],100% and 99%
same,Population Pyknosed Nuclei (%),[3],20% and 10%
same,Total Cell Count,[3],159 and 167
same,Population Apoptotic (%),[4],70% and 79%
same,Population Fragmented Nuclei (%),[4],16% and 11%
same,Population Healthy Nuclei (%),[4],18% and 17%
same,Population Hoechst High Intensity Objects (%),[4],1% and 0%
same,Population Membrane Permeable-Phenotype (%),[4],72% and 73%
same,Population Mitochondria Different-Phenotype (%),[4],6% and 7%
same,Population Mitotic Cells (%),[4],29% and 20%
same,Population Normal (%),[4],98% and 99%
same,Population Pyknosed Nuclei (%),[4],64% and 71%
same,Population Tubulin-Different-Phenotype (%),[4],75% and 65%
same,Total Cell Count,[4],159 and 152
same,Population Apoptotic (%),[5],58% and 81%
same,Population Fragmented Nuclei (%),[5],13% and 15%
same,Population Healthy Nuclei (%),[5],73% and 76%
same,Population Hoechst High Intensity Objects (%),[5],0%
same,Population Membrane Permeable-Phenotype (%),[5],2% and 1%
same,Population Mitochondria Different-Phenotype (%),[5],0%
same,Population Mitotic Cells (%),[5],41% and 18%
same,Population Normal (%),[5],100%
same,Population Pyknosed Nuclei (%),[5],13% and 8%
same,Population Tubulin-Different-Phenotype (%),[5],3% and 5%
same,Total Cell Count,[5],178 and 200
same,Population Apoptotic (%),[6],90% and 93%
same,Population Fragmented Nuclei (%),[6],37% and 31%
same,Population Healthy Nuclei (%),[6],20% and 24%
same,Population Hoechst High Intensity Objects (%),[6],0%
same,Population Membrane Permeable-Phenotype (%),[6],75% and 48%
same,Population Mitochondria Different-Phenotype (%),[6],3% and 0%
same,Population Mitotic Cells (%),[6],9% and 6%
same,Population Normal (%),[6],100% and 99%
same,Population Pyknosed Nuclei (%),[6],41% and 43%
same,Population Tubulin-Different-Phenotype (%),[6],62% and 57%
same,Total Cell Count,[6],158 and 145
CCN1CCN(Cc2ccc(C(=O)Nc3ccc(C)c(Oc4ccc5c(c4)CC(=O)N5)c3)cc2C(F)(F)F)CC1.Cl.Cl,Population Apoptotic (%),[1],32% and 37%
same,Population Fragmented Nuclei (%),[1],14% and 13%
same,Population Healthy Nuclei (%),[1],59% and 62%
same,Population Hoechst High Intensity Objects (%),[1],0%
same,Population Membrane Permeable-Phenotype (%),[1],2% and 6%
same,Population Mitochondria Different-Phenotype (%),[1],2% and 1%
same,Population Mitotic Cells (%),[1],67% and 62%
same,Population Normal (%),[1],100% and 99%
same,Population Pyknosed Nuclei (%),[1],25% and 23%
same,Population Tubulin-Different-Phenotype (%),[1],27%
same,Total Cell Count,[1],230 and 264
same,Population Apoptotic (%),[2],47% and 35%
same,Population Fragmented Nuclei (%),[2],22% and 13%
same,Population Healthy Nuclei (%),[2],58% and 61%
same,Population Hoechst High Intensity Objects (%),[2],0%
same,Population Membrane Permeable-Phenotype (%),[2],8%
same,Population Mitochondria Different-Phenotype (%),[2],11% and 14%
same,Population Mitotic Cells (%),[2],52% and 64%
same,Population Normal (%),[2],99% and 100%
same,Population Pyknosed Nuclei (%),[2],18% and 25%
same,Population Tubulin-Different-Phenotype (%),[2],78% and 73%
same,Total Cell Count,[2],298 and 282
same,Population Apoptotic (%),[3],47% and 46%
same,Population Fragmented Nuclei (%),[3],21% and 16%
same,Population Healthy Nuclei (%),[3],61% and 59%
same,Population Hoechst High Intensity Objects (%),[3],0%
same,Population Membrane Permeable-Phenotype (%),[3],3% and 1%
same,Population Mitochondria Different-Phenotype (%),[3],2% and 4%
same,Population Mitotic Cells (%),[3],52% and 53%
same,Population Normal (%),[3],99% and 100%
same,Population Pyknosed Nuclei (%),[3],17% and 23%
same,Population Tubulin-Different-Phenotype (%),[3],28% and 20%
same,Total Cell Count,[3],278 and 269
same,Population Apoptotic (%),[4],59% and 68%
same,Population Fragmented Nuclei (%),[4],15% and 7%
same,Population Healthy Nuclei (%),[4],57% and 51%
same,Population Hoechst High Intensity Objects (%),[4],0% and 1%
same,Population Membrane Permeable-Phenotype (%),[4],8% and 5%
same,Population Mitochondria Different-Phenotype (%),[4],27% and 45%
same,Population Mitotic Cells (%),[4],40% and 31%
same,Population Normal (%),[4],99% and 98%
same,Population Pyknosed Nuclei (%),[4],26% and 40%
same,Population Tubulin-Different-Phenotype (%),[4],89% and 78%
same,Total Cell Count,[4],258 and 216
same,Population Apoptotic (%),[5],88% and 73%
same,Population Fragmented Nuclei (%),[5],23% and 20%
same,Population Healthy Nuclei (%),[5],67% and 61%
same,Population Hoechst High Intensity Objects (%),[5],0%
same,Population Membrane Permeable-Phenotype (%),[5],4% and 6%
same,Population Mitochondria Different-Phenotype (%),[5],4% and 5%
same,Population Mitotic Cells (%),[5],12% and 26%
same,Population Normal (%),[5],100% and 99%
same,Population Pyknosed Nuclei (%),[5],8% and 18%
same,Population Tubulin-Different-Phenotype (%),[5],28% and 27%
same,Total Cell Count,[5],282 and 246
same,Population Apoptotic (%),[6],89% and 92%
same,Population Fragmented Nuclei (%),[6],9% and 18%
same,Population Healthy Nuclei (%),[6],44% and 41%
same,Population Hoechst High Intensity Objects (%),[6],1% and 2%
same,Population Membrane Permeable-Phenotype (%),[6],13% and 12%
same,Population Mitochondria Different-Phenotype (%),[6],48% and 61%
same,Population Mitotic Cells (%),[6],10% and 7%
same,Population Normal (%),[6],98% and 97%
same,Population Pyknosed Nuclei (%),[6],46% and 39%
same,Population Tubulin-Different-Phenotype (%),[6],78% and 93%
same,Total Cell Count,[6],190 and 197
